{"source": "ChEMBL document CHEMBL4706645", "about": "“The discovery of novel small molecule allosteric activators of aldehyde dehydrogenase 2” (Eur J Med Chem, 2021)", "note": "Activity calls are given as the source filed them. The calls are words filed in the database; no cut-off is given here.", "data": [{"target": "T1, Aldehyde dehydrogenase, mitochondrial (Homo sapiens) (UniProt P05091)", "T1 sequence (whole entry)": "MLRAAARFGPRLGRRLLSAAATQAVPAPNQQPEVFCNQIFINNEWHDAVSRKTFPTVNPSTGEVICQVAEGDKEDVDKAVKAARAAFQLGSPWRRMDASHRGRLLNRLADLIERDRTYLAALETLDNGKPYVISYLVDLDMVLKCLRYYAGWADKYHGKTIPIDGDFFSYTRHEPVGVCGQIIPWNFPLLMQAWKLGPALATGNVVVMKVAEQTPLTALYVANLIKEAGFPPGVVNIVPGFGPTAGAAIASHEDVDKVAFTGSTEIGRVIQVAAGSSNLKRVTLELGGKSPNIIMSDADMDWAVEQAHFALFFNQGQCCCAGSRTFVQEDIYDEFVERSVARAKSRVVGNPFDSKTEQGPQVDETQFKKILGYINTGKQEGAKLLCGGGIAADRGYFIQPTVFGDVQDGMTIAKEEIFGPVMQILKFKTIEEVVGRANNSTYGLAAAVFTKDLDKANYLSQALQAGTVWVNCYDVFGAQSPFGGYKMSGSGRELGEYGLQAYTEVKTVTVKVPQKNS", "experiment": "(§1) Allosteric activation of recombinant human full-length ALDH2 (18 to 517 residues) expressed in Escherichia coli at 100 uM using acetaldehyde as substrate measured after 3 hrs in presence of NAD+ by […] relative to Alda-1", "conditions": "not given", "how_it_was_run": "(§2)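 Read-out is absorbance at 450 nm, taken at room temperature. Starting concentrations are 5 mg/ml ALDH2, 25 mM acetaldehyde and 1 mM NAD+. Activity is the change in absorbance per minute (SlopeOD450). Maximum fold activation is calculated from ALDH2 activity with compound and corrected by the activity of the Alda-1 reference.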", "values": [{"smiles": "COc1ccc(CN(C(C)=O)c2ccc(N3CCOCC3)c(C(=O)NCC3(O)CC3)c2)cc1F", "fold change (FC)": "inactive"}, {"smiles": "Clc1ccc(NCc2ccc3c(c2)OCO3)cc1Cl", "fold change (FC)": "inactive"}, {"smiles": "O=C(CCC(=O)OCC(=O)c1ccccc1Cl)Nc1ccc(Cl)cc1", "fold change (FC)": "6%"}, {"smiles": "Clc1cc(NCc2ccc3c(c2)OCO3)ccc1N1CCOCC1", "fold change (FC)": "inactive"}, {"smiles": "Fc1ccc(NCc2ccc3c(c2)OCO3)cc1", "fold change (FC)": "inactive"}, {"smiles": "O=C(O)c1cc(NCc2ccc3c(c2)OCO3)ccc1Cl", "fold change (FC)": "inactive"}, {"smiles": "COc1ccc(CNc2ccc(N3CCC(F)CC3)c(C(=O)NCC3CC3)c2)cc1F", "fold change (FC)": "inactive"}, {"smiles": "O=C(O)c1cc(NCc2ccc3c(c2)OCO3)ccc1N1CCOCC1", "fold change (FC)": "23%"}, {"smiles": "COc1ccc(CNc2ccc(-c3ccccc3)c(C(=O)NCC3CC3)c2)cc1F", "fold change (FC)": "3%"}, {"smiles": "O=C(O)c1cc(NCc2ccc(Cl)c(Cl)c2)ccc1N1CCOCC1", "fold change (FC)": "9%"}, {"smiles": "COc1ccc(CNc2ccc(N3CCC(F)(F)CC3)c(C(=O)NCC3CC3)c2)cc1F", "fold change (FC)": "12%"}, {"smiles": "COc1ccc(C(=O)Nc2ccc(N3CCOCC3)c(C(=O)NCC3CC3)c2)cc1F", "fold change (FC)": "inactive"}, {"smiles": "COc1ccc(CNc2ccc(N3CCCCC3)c(C(=O)NCC3CC3)c2)cc1F", "fold change (FC)": "inactive"}, {"smiles": "COc1ccc(CN(C)c2ccc(N3CCOCC3)c(C(=O)NCC3CC3)c2)cc1F", "fold change (FC)": "inactive"}, {"smiles": "COc1ccc(CN(C(C)=O)c2ccc(N3CCOCC3)c(C(=O)NCC(C)(C)O)c2)cc1F", "fold change (FC)": "inactive"}]}, {"target": "T1, Aldehyde dehydrogenase, mitochondrial (Homo sapiens)", "experiment": "as §1", "conditions": "filed as activator", "how_it_was_run": "as §2", "units": {"fold change (FC)": "%"}, "values": [{"smiles": "COc1ccc(CNc2ccc(N3CCOCC3)c(C(=O)NCC3CCCCC3)c2)cc1F", "fold change (FC)": 80}, {"smiles": "COc1ccc(CNc2ccc(N3CCOCC3)c(C(=O)NCC(C)C)c2)cc1F", "fold change (FC)": 92}, {"smiles": "COc1ccc(CNc2ccc(N3CCC(O)CC3)c(C(=O)NCC3CC3)c2)cc1F", "fold change (FC)": 80}, {"smiles": "COc1ccc(CNc2ccc(N3CCOCC3)c(C(=O)N3CCCCC3)c2)cc1F", "fold change (FC)": 66}, {"smiles": "COc1ccc(CNc2ccc(N3CCOCC3)c(C(=O)NCC(C)(C)O)c2)cc1F", "fold change (FC)": 120}, {"smiles": "COc1ccc(CNc2ccc(N3CCOCC3)c(C(=O)NCC(C)(C)C)c2)cc1F", "fold change (FC)": 59}, {"smiles": "COc1ccc(CNc2ccc(C3CCOCC3)c(C(=O)NCC3CC3)c2)cc1F", "fold change (FC)": 53}, {"smiles": "COc1ccc(CNc2ccc(N3CCOCC3)c(C(=O)NCC3CCC3)c2)cc1F", "fold change (FC)": 41}, {"smiles": "COc1ccc(CNc2cccc(C(=O)NCC3CC3)c2)cc1F", "fold change (FC)": 56}, {"smiles": "COc1ccc(CNc2ccc(N3CCOCC3)c(C(=O)NCC3CCCC3)c2)cc1F", "fold change (FC)": 51}, {"smiles": "COc1ccc(CNc2ccc(N3CCOCC3)c(C(=O)NCC3CC3)c2)cc1F", "fold change (FC)": 104}, {"smiles": "CNC(=O)c1cc(NCc2ccc(OC)c(F)c2)ccc1N1CCOCC1", "fold change (FC)": 52}, {"smiles": "CCOC(=O)c1cc(NCc2ccc3c(c2)OCO3)ccc1N1CCOCC1", "fold change (FC)": 64}, {"smiles": "COc1ccc(CNc2ccc(N3CCOCC3)c(C(=O)NCC(C)(C)F)c2)cc1F", "fold change (FC)": 101}, {"smiles": "CCNC(=O)c1cc(NCc2ccc(OC)c(F)c2)ccc1N1CCOCC1", "fold change (FC)": 63}, {"smiles": "COc1ccc(CNc2ccc(N3CCOCC3)c(C(=O)NCC3(O)CC3)c2)cc1F", "fold change (FC)": 97}, {"smiles": "CCCNC(=O)c1cc(NCc2ccc(OC)c(F)c2)ccc1N1CCOCC1", "fold change (FC)": 97}, {"smiles": "COc1ccc(CNc2ccc(N3CCOCC3)c(C(=O)NC3CC3)c2)cc1F", "fold change (FC)": 94}]}, {"target": "T2, Aldehyde dehydrogenase, mitochondrial (Homo sapiens, UniProt P05091)", "T2 sequence (P05091 whole entry)": "T1 sequence (whole entry)", "experiment": "Allosteric activation of recombinant human full-length ALDH2 (18 to 517 residues) expressed in Escherichia coli using acetaldehyde as substrate measured after 3 hrs in presence of NAD+ by […]", "conditions": "not given", "how_it_was_run": "as §2", "units": {"EC50": "µM"}, "values": [{"smiles": "O=C(NCc1ccc2c(c1)OCO2)c1c(Cl)cccc1Cl", "EC50": 4.3}, {"smiles": "COc1ccc(CNc2ccc(N3CCOCC3)c(C(=O)NCC3CC3)c2)cc1F", "EC50": 17.9}]}, {"tested_on": "Rattus norvegicus", "experiment": "Protection against middle cerebral artery occlusion-induced Sprague-Dawley rat model of ischemic stroke-like event assessed as reduction in brain infarct size at 64 ug, icv pretreated for 5 mins followed by MCAO surgery for 2 hrs and subsequent reperfusion for 24 hrs by TCC staining based assay relative to control", "type": "functional", "design": "scale not given: the % may be the effect or the level left", "conditions": "dose 64 µg; time 26.0833 hrs; 26.08 h", "units": {"Activity": "%"}, "values": [{"smiles": "COc1ccc(CNc2ccc(N3CCOCC3)c(C(=O)NCC3CC3)c2)cc1F", "Activity": 70}]}, {"tested_on": "Rattus norvegicus", "experiment": "Protection against middle cerebral artery occlusion-induced Sprague-Dawley rat model of ischemic stroke-like event assessed as reduction in brain infarct size at 50 ug, icv pretreated for 5 mins followed by MCAO surgery for 2 hrs and subsequent reperfusion for 24 hrs by TCC staining based assay", "type": "functional, organism-based", "conditions": "dose 50.0 µg, time 26.08333 hrs", "values": [{"smiles": "O=C(NCc1ccc2c(c1)OCO2)c1c(Cl)cccc1Cl", "Activity": "Active"}]}]}
